The source made the active and inactive calls. The rule behind the calls is not given here.
Assays:
[1] = system: Daoy; experiment: Anti-proliferative activity against human Daoy cells assessed as reduction in cell viability incubated for 120 hrs by MTT assay; assay type: functional, cell-based
Summary of the method: (§1)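 Cells seeded in triplicate at 2 × 10^3 per well and allowed to adhere for 24h. JQ1 was given as serial dilutions in full medium, 1nM-6µM, from a 10 mM DMSO stock. Viability was read by MTT at each time point and IC50 derived from dose-response curves. Culture media were RPMI 1640/10% FCS for HD-MB3 (plus 1% NEAA), ONS-76, Daoy and UW-228, and EMEM/10% FCS for D-283 and D-341.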

[2] = system: HD-MB03; experiment: Anti-proliferative activity against human HD-MB03 cells assessed as reduction in cell viability incubated for 48 hrs by MTT assay; assay type: functional, cell-based; conditions: HD-MB03, 48 h; summary of the method: as §1
[3] = system: HD-MB03; experiment: Anti-proliferative activity against human HD-MB03 cells assessed as reduction in cell viability incubated for 120 hrs by MTT assay; assay type: functional, cell-based; conditions: HD-MB03, 120 h; summary of the method: as §1
[4] = system: ONS-76; experiment: Anti-proliferative activity against human ONS-76 cells assessed as reduction in cell viability incubated for 48 hrs by MTT assay; assay type: functional, cell-based; conditions: ONS-76, 48 h; summary of the method: as §1
[5] = system: Daoy; experiment: Anti-proliferative activity against human Daoy cells assessed as reduction in cell viability incubated for 48 hrs by MTT assay; assay type: functional, cell-based; summary of the method: as §1
[6] = system: UW228; experiment: Anti-proliferative activity against human UW228 cells assessed as reduction in cell viability incubated for 72 hrs by MTT assay; assay type: functional, cell-based; conditions: UW228, 72 h; summary of the method: as §1
[7] = system: D283 Med; experiment: Anti-proliferative activity against human D283 cells assessed as reduction in cell viability incubated for 120 hrs by MTT assay; assay type: functional, cell-based; summary of the method: as §1
[8] = system: HD-MB03; experiment: Induction of apoptosis in human HD-MB03 cells assessed as increase in population of cells in sub-G1 phase at 500 nM incubated for 72 hrs by ELISA; assay type: functional, cell-based
[9] = system: UW228; experiment: Induction of apoptosis in human UW228 cells assessed as increase in population of cells in G1 phase at 500 nM incubated for 72 hrs by ELISA; assay type: functional, cell-based
[10] = system: HD-MB03; experiment: Induction of apoptosis in human HD-MB03 cells assessed as increase in population of cells in G1 phase at 500 nM incubated for 72 hrs by ELISA; assay type: functional, cell-based
[11] = system: D283 Med; experiment: Induction of apoptosis in human D283 cells assessed as increase in population of cells in sub-G1 phase at 500 nM incubated for 72 hrs by flow cytometry; assay type: functional, cell-based
Summary of the method: (§2)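 Cells were cultured with 500 nM JQ1 or DMSO control, trypsinised and washed 3 times in PBS. DNA was stained with propidium iodide for 15 min and DNA content analysed by flow cytometry to give G1 and sub-G1 fractions.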

[12] = system: UW228; experiment: Induction of apoptosis in human UW228 cells assessed as increase in population of cells in sub-G1 phase at 500 nM incubated for 72 hrs by flow cytometry; assay type: functional, cell-based
Summary of the method: (§3)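 PI flow cytometry: cells seeded in triplicate, adhered 24h, then exposed to 500 nM JQ1 or DMSO control (methods give 48h culture, legend gives 72h). Harvested by trypsin, washed 3 times in PBS, stained with propidium iodide 15 min, DNA content read by flow cytometry. Sub-G1 fraction taken as apoptotic. Experiments repeated at least 3 times.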

[13] = system: Daoy; experiment: Induction of apoptosis in human Daoy cells assessed as increase in population of cells in sub-G1 phase at 500 nM incubated for 72 hrs by flow cytometry; assay type: functional, cell-based; summary of the method: as §2
[14] = system: ONS-76; experiment: Induction of apoptosis in human ONS-76 cells assessed as increase in population of cells in sub-G1 phase at 500 nM incubated for 72 hrs by flow cytometry; assay type: functional, cell-based; summary of the method: as §3
[15] = system: D283 Med; experiment: Induction of apoptosis in human D283 cells assessed as increase in population of cells in G1 phase at 500 nM incubated for 72 hrs by flow cytometry; assay type: functional, cell-based; summary of the method: as §2
[16] = system: D341 cell line; experiment: Induction of apoptosis in human D341 cells assessed as increase in population of cells in G1 phase at 500 nM incubated for 72 hrs by flow cytometry; assay type: functional, cell-based; summary of the method: as §2
[17] = system: UW228; experiment: Induction of apoptosis in human UW228 cells assessed as increase in population of cells in G1 phase at 500 nM incubated for 72 hrs by flow cytometry; assay type: functional, cell-based
[18] = system: HD-MB03; experiment: Induction of senescence in human HD-MB03 cells assessed as increase in population of cells in G1 phase at 500 nM incubated for 72 hrs by fluorometric SA-beta-gal activity assay; assay type: functional, cell-based
Summary of the method: (§4)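 Senescence read as fluorometric SA-β-gal activity. Cells seeded 2 × 10^3 per well in triplicate and allowed 24h to adhere, then exposed to 500 nM JQ1 or DMSO control for 72h. Assayed per kit protocol. Experiments repeated at least 3 times.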

[19] = system: ONS-76; experiment: Induction of senescence in human ONS-76 cells assessed as increase in population of cells in G1 phase at 500 nM incubated for 72 hrs by fluorometric SA-beta-gal activity assay; assay type: functional, cell-based; summary of the method: as §4
[20] = system: UW228; experiment: Induction of senescence in human UW228 cells assessed as increase in population of cells in G1 phase at 500 nM incubated for 72 hrs by fluorometric SA-beta-gal activity assay; assay type: functional, cell-based; summary of the method: as §4
[21] = system: HD-MB03; experiment: Antiproliferative activity against human HD-MB03 cells at 500 nM incubated for 72 hrs by BrdU ELISA method; assay type: functional, cell-based
Summary of the method: (§5)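 Cells seeded in triplicate at 2 × 10^3 per well with 24h adherence, then treated with 500 nM JQ1 or DMSO control for 72h. Proliferation was measured by BrdU incorporation ELISA. Experiments were run independently at least 3 times.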

[22] = system: Daoy; experiment: Antiproliferative activity against human Daoy cells at 500 nM incubated for 72 hrs by BrdU ELISA method; assay type: functional, cell-based; summary of the method: as §5
[23] = system: UW228; experiment: Antiproliferative activity against human UW228 cells at 500 nM incubated for 72 hrs by BrdU ELISA method; assay type: functional, cell-based; summary of the method: as §5
[24] = system: D283 Med; experiment: Antiproliferative activity against human D283 cells at 500 nM incubated for 72 hrs by BrdU ELISA method; assay type: functional, cell-based; summary of the method: as §5
[25] = system: HD-MB03; experiment: Antitumor activity against human HD-MB03 cells xenografted in female athymic (nu/nu) mouse assessed as delay in time required for tumor growth to an average of 1000 mm3 at 50 mg/kg, ip for 28 days relative to untreated control; assay type: functional; conditions: time 28 day
Summary of the method: (§6)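 Female athymic nu/nu mice, 4 weeks old, received 2 × 10^7 HD-MB3 cells in Matrigel subcutaneously in the left flank. At 150–200 mm3 they were randomised, n=7 per group, to JQ1 50 mg/kg ip daily or vehicle for 28 days or until tumours exceeded 1000 mm3. Calipers were used, with volume = (breadth × length × height)/2. Time to 1000 mm3 was analysed by Kaplan-Meier.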

[26] = system: HD-MB03; experiment: Antitumor activity against human HD-MB03 cells xenografted in female athymic (nu/nu) mouse assessed as increase in mouse survival time at 50 mg/kg, ip for 28 days relative to untreated control; assay type: functional, organism-based; conditions: time 28.0 day; summary of the method: as §6
[27] = system: HD-MB03; experiment: Antitumor activity against human HD-MB03 cells xenografted in female athymic (nu/nu) mouse assessed as reduction in tumor volume at 50 mg/kg, ip measured form days 4 to 14 days relative to untreated control; assay type: functional, organism-based; conditions: time 4-14 day; summary of the method: as §6

With Cc1sc2c(c1C)C(c1ccc(Cl)cc1)=N[C@@H](CC(=O)OC(C)(C)C)c1nnc(C)n1-2 the IC50 [1] was 544 nM, the IC50 [2] was 364 nM and the IC50 [3] was 153 nM. The IC50 [4] was 172 nM, the IC50 [5] was over 1000 nM and the IC50 [6] was over 1000 nM. For the same compound, the IC50 [7] was 316 nM, the Activity [8] was “Active” and the Activity [9] was “Active”. The Activity [10] was “Active”, the Activity [11] was “Active” and the Activity [12] was “Active”. The Activity [13] was “Active”, the Activity [14] was “Active” and the Activity [15] was “Active”. For the same compound, the Activity [16] was “Active”, the Activity [17] was “Active” and the Activity [18] was “Active”. For the same compound, the Activity [19] was “Active”, the Activity [20] was “Active” and the Activity [21] was “Active”. For the same compound, the Activity [22] was “Active”, the Activity [23] was “Active” and the Activity [24] was “Active”. For the same compound, the Time [25] was 8 days, the Activity [26] was “Active” and the Activity [27] was “Active”.

Source: ChEMBL document CHEMBL5712071, “BET bromodomain protein inhibition is a therapeutic option for medulloblastoma” (Oncotarget, 2013)
